One assay is filed under the species Rattus norvegicus. Nature of the assay: Inhibition of lipid peroxidation in rat liver microsomes at 1 uM. Format: functional.
Assay [1] deals with Prostaglandin G/H synthase 1 (Ovis aries) (UniProt P05979). In words: Inhibition of Prostaglandin G/H synthase activity in sheep seminal vesicle was determined. Particulars: concentration not given here. Set-up: concentration or dose not given beside the values.
The target of assay [2] is T1, Polyunsaturated fatty acid 5-lipoxygenase (Rattus norvegicus) (UniProt P12527).
T1 sequence (whole entry): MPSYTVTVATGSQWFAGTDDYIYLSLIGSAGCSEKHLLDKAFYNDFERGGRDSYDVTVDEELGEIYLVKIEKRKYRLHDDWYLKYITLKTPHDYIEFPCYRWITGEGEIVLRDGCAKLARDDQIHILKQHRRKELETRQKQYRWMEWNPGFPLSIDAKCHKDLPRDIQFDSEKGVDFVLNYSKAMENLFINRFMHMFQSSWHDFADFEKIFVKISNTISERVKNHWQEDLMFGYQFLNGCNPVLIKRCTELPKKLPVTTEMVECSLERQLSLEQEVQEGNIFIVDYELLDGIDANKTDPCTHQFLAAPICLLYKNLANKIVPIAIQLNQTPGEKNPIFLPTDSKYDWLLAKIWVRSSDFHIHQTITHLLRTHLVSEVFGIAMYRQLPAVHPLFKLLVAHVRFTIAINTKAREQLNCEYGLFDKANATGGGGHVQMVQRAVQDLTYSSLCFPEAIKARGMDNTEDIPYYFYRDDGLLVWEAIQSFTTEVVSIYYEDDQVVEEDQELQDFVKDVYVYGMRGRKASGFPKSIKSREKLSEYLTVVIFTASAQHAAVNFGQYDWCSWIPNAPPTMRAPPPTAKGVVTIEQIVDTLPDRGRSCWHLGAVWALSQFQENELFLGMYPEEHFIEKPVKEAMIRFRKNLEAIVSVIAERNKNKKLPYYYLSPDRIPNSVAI
Nature of the assay: In vitro inhibition against 5-lipoxygenase in RBL-1 cells was determinedb at 100 uM. The class given is cell-based. Summed up:
(§1)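 Single-concentration test at 100 μM, given as percent inhibition versus control, average of two determinations. RBL-1 cell homogenate (5 × 10⁶ cells) with 2 mM CaCl2 and 0.66 mM arachidonic acid, pH 7.4 phosphate buffer, 3 min at 37 °C. 5-HETE was measured by HPLC absorbance at 235 nm.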

Assay [3] deals with T1, Polyunsaturated fatty acid 5-lipoxygenase (Rattus norvegicus). In words: In vitro inhibition against 5-lipoxygenase in RBL-1 cells was determined at 10e-4 M. The class given is cell-based. Summed up:
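RBL-1 cells grown in RPMI-1640 with 10% heat-inactivated newborn calf serum at 37 °C in 5% CO2, harvested in growth phase, suspended in 50 mM phosphate buffer pH 7.4 (0.25 M sucrose, 1 mM EDTA, 2 mM glutathione) and stored at -70 °C. Homogenate (5 × 10⁶ cells), 2 mM CaCl2 and 0.66 mM arachidonic acid incubated 3 min at 37 °C. MeOH stop, 5-HETE by HPLC at 235 nm. Percent inhibition versus control at 10⁻⁴ M, mean of two determinations.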

A short description of assay [4]: Inhibition of Prostaglandin G/H synthase activity in sheep seminal vesicle was determined. The class given is tissue-based, Ovis aries. In short, it runs like this: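 Sheep seminal vesicle microsomes (32 μg protein) were incubated with [14C]arachidonic acid (0.1 μCi/mL) in pH 7.4 phosphate buffer containing glutathione, epinephrine and EDTA for 10 min at 37 °C. Substrate was removed by two hexane/EtOAc extractions, and aqueous-phase radioactivity was counted by scintillation.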

For assay [5], the target named is Prostaglandin G/H synthase 1 (Ovis aries) (UniProt P05979). Nature of the assay: Inhibition of Prostaglandin G/H synthase activity in sheep seminal vesicle was determined 100 uM.
Assay [6] has as its target T1, Polyunsaturated fatty acid 5-lipoxygenase (Rattus norvegicus). In words: In vitro inhibition against 5-lipoxygenase in RBL-1 cells was determined at 100 uM. Format: cell-based. In short, it runs like this: as §1
Assay [7] deals with Cyclooxygenase (Homo sapiens) (UniProt P35354+P23219). In words: Inhibition of Prostaglandin G/H synthase activity in sheep seminal vesicle was determined 10E-4 […]. Particulars: Ovis aries, target entry is the homologue from another species. The class given is tissue-based.

Structures are written as SMILES.

Sequence of Prostaglandin G/H synthase 1 (Ovis aries) (P05979 whole entry, looked up): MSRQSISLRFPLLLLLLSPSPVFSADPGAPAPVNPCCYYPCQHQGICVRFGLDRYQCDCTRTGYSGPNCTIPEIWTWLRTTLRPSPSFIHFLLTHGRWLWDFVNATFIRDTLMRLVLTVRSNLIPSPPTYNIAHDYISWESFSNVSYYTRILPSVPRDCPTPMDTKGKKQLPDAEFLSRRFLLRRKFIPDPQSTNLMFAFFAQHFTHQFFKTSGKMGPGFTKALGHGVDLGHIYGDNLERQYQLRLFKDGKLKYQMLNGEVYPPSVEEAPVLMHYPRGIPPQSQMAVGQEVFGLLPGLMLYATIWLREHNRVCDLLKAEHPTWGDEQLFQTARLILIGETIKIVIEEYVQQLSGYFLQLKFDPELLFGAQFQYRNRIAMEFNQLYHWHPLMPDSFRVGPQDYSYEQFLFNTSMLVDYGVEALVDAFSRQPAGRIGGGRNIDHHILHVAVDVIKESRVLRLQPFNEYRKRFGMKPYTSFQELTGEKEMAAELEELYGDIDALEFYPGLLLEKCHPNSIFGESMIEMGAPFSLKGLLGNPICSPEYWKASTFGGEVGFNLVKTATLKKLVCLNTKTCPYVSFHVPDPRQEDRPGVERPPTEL

The term inhibition denotes the drop in the measured response relative to a control, in per cent. In the case of `COc1ccc(/C=C/C(=O)c2ccccc2O)cc1O`, the inhibition in the assay filed under Rattus norvegicus was 11%; in assay [1], 8.6%; in assay [2] it was -4.5%.

Usually IC50 stands for the midpoint of a concentration-inhibition curve. With `CN1C(C(=O)Nc2ccccn2)=C(O)c2ccccc2S1(=O)=O` [PIROXICAM], the inhibition in assay [3] is 19%. This molecule had a concentration for half-maximal inhibition (IC50) in assay [4] of 460 µM.

On to `O=C(/C=C/c1ccccc1)c1ccccc1O`, for which the inhibition worked out at 13% in assay [5], 6% in the assay listed under Rattus norvegicus and 19% in assay [6].

Take `O=c1c(O)c(-c2ccc(O)c(O)c2)oc2cc(O)cc(O)c12`: in assay [7], the inhibition amounted to 13%.

As to `O=C(O)c1ccccc1Nc1cccc(C(F)(F)F)c1` [FLUFENAMIC ACID], in assay [3], the inhibition was -0.1%. Also, the 50% inhibitory concentration (IC50) in assay [4] was 19 µM.

The values above are taken from ChEMBL document CHEMBL1127082, “3,4-Dihydroxychalcones as potent 5-lipoxygenase and cyclooxygenase inhibitors” (J Med Chem, 1993).
